Values joined by “and” are separate entries in the source; they are usually repeats but may differ in a detail not shown here. Equal values may be shown once. Read-outs that look alike come from different tables or passages of the source.
Experiments:
[1] = test system: human liver microsomes from six individual liver donors; format: in vitro ADME; conditions: for inhibition of M3 formation in donor HL-109: HL-109: low CYP2C19 activity, high CYP3A activity, no CYP3A5 expression
Summary of the method: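 HLMs from six donors (2 CYP3A5 expressors, 4 non-expressors), 1 mg/mL, were preincubated 10 min with 0.5 μM CYP3cide plus 1 mM NADPH, with a methanol vehicle control. They were diluted 40-fold to 0.025 mg/mL in buffer with 1 mM NADPH, then 2 μM THC was added. Reactions ran 2 min before quench and LC-MS/MS. % activity remaining was normalised to vehicle, in duplicate.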

[2] = target: T1, human FABP1 (Homo sapiens, UniProt P07148); test: DAUDA displacement assay of cannabinoid binding to FABP1
T1 sequence (P07148 1-127): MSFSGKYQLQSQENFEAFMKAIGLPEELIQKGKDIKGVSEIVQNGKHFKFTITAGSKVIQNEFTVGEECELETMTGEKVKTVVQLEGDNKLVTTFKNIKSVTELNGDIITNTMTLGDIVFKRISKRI
Summary of the method: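 Purified human FABP1, protein quantified by BCA and held on ice in gel filtration buffer with 0.5 mM DTT, titrated with test cannabinoid displacing DAUDA. Fluorescence spectra scanned at 600 nm/min, PMT 800 V. Bound-DAUDA signal extracted by singular value decomposition. Kd from ternary binding model fit; EC50 from three-parameter dose-response fit. Mean ± SD, three days, ≥2 protein batches.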

[3] = test system: human liver microsomes from three individual donors; test: Impact of FABP1 on THC metabolism in HLMs from individual donors; format: in vitro ADME; conditions: HLM incubations
[4] = test system: recombinant CYP3A4; test: THC incubations with recombinant CYP3A4 in the presence and absence of FABP1; format: in vitro ADME, human
Summary of the method: (§1)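 Recombinant CYP3A4 (Supersomes) at 0.625 nM (0.004 mg/mL microsomal protein), with seven nominal THC concentrations of 0.156–3.75 μM, ±20 μM FABP1 added before 5 min preincubation at 37 °C. Started with 1 mM NADPH, 1 min, with a no-NADPH control, then LC-MS/MS. M4 data were fitted to an allosteric sigmoidal model (K0.5, h); other metabolites used Michaelis-Menten fits, against free THC; matched pairs.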

[5] = test system: CYP3A4; test: as above; format: in vitro ADME, human; conditions: human
Summary of the method: as §1

[6] = THC unbound fraction in incubations with recombinant CYPs; format: in vitro ADME; conditions: human, recombinant CYP3A4 microsomes (Supersomes), pH 7.4
Summary of the method: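 Magnetic silica beads (50 μL), washed three times, were pre-equilibrated 30 min on ice with recombinant CYP at incubation protein concentration in 0.2 mL buffer. THC was added at each nominal kinetic concentration and incubated 30 min at 37 °C with shaking, then cooled 5 min at room temperature. Total and supernatant THC were measured by LC-MS/MS; fu = Cfree/Ctotal.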

[7] = THC unbound fraction in human liver microsome incubations; format: in vitro ADME; conditions: pooled liver microsomes, pH 7.4
Summary of the method: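 Magnetic silica beads (200 μL), washed three times, were pre-equilibrated 30 min on ice with HLM protein at incubation concentration in 0.5 mL buffer. THC was added at each nominal kinetic concentration and incubated 30 min at 37 °C with shaking, then cooled 5 min. Total and supernatant samples were quenched and measured by LC-MS/MS; fu = Cfree/Ctotal.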

[8] = test system: recombinant CYPs; test: THC metabolite formation by a panel of recombinant CYPs; format: in vitro ADME, human; conditions: 10 μM THC
Summary of the method: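 Individual recombinant CYPs (10 pmol/mL) across a twelve-enzyme panel were preincubated 5 min at 37 °C with 10 μM THC in 100 mM potassium phosphate pH 7.4. Reactions were started with 1 mM NADPH and ran 15 min, then were quenched with acetonitrile/1% formic acid containing 11-OH-THC-d3 and analysed by LC-MS/MS. Relative formation was the metabolite/internal-standard peak-area ratio; peaks below S/N 5 were not quantified.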

[9] = test system: CYP2C9; test: THC incubations with recombinant CYP2C9 in the presence and absence of FABP1; format: in vitro ADME, human; conditions: human
Summary of the method: (§2)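 Recombinant CYP2C9 (Supersomes) at 1 nM (0.0016 mg/mL microsomal protein), with seven nominal THC concentrations of 10–640 nM in pH 7.4 phosphate buffer, ±20 μM FABP1 added before 5 min preincubation at 37 °C. Started with 1 mM NADPH, 1 min, with a no-NADPH control. Quench was acetonitrile/formic acid with 11-OH-THC-d3, then LC-MS/MS. Km,u and kcat came from Michaelis-Menten fits against free THC; matched pairs, separate days.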

[10] = test system: recombinant CYP2C9; test: as above; format: in vitro ADME, human; conditions: recombinant CYP2C9, absence of FABP1
Summary of the method: as §2

[11] = cited from earlier work
[12] = test system: HLMs and recombinant CYP2C9; conditions: cited from earlier work; for Km: in HLM
[13] = test system: recombinant CYP2C19; test: THC incubations with recombinant CYP2C19 in the presence and absence of FABP1; format: in vitro ADME, human
Summary of the method: (§3)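 Recombinant CYP2C19 (Supersomes) at 1 nM (0.013 mg/mL microsomal protein), with nominal THC 0.02–1.0 μM, ±20 μM FABP1 added before 5 min preincubation at 37 °C. Started with 1 mM NADPH, 2 min, with a no-NADPH control, then quench and LC-MS/MS. Matched ±FABP1 pairs. Michaelis-Menten fits against free THC from bead measurements, with a mass-balance calculation when FABP1 was present. Replicates on separate days.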

[14] = test system: CYP2C19; test: as above; format: in vitro ADME, human; conditions: human
Summary of the method: as §3

[15] = target: T1, human FABP1; conditions: read-out: Kd previously reported; cited from earlier work
[16] = Kinetics of THC metabolite formation in pooled human liver microsomes; format: in vitro ADME; conditions: human, pooled human liver microsomes, pooled HLMs 0.1 mg/mL
Summary of the method: (§4)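 Pooled HLMs at 0.1 mg/mL with nominal THC 0.05–5 μM in 100 mM potassium phosphate pH 7.4. After 5 min preincubation at 37 °C, 1 mM NADPH was added and reactions ran 2 min, within time linearity. Quench was acetonitrile/1% formic acid with 11-OH-THC-d3, then LC-MS/MS. Michaelis-Menten fits used bead-measured free THC; linear fits gave CLint,u where saturation was absent. Three days, duplicates.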

[17] = test system: pooled human liver microsomes; test: as above; format: in vitro ADME; conditions: pooled HLMs 0.1 mg/mL; mean ± SD, 3 days
Summary of the method: as §4

[18] = cited from earlier work; remark: listed apart in the source
[19] = recombinant CYP3A4, absence of FABP1, allosteric sigmoidal model
[20] = THC depletion, 500 nM nominal, 0.2% BSA

CCC1(c2ccccc2)NC(=O)N(Cc2ccccc2)C1=O (single isomer, unassigned; (+)) [Benzylnirvanol, (+)-N-3-benzylnirvanol]
inhibition of M3 formation in donor HL-109 [1]: no impact

CCCCC/C=C\C/C=C\C/C=C\C/C=C\CCCC(=O)OC(CO)CO [2AG, 2-arachidonoylglycerol]
EC50 [2]: 180 ± 20 nM | Kd [2]: 60 ± 40 nM

CCCCC/C=C\C/C=C\C/C=C\C/C=C\CCCC(=O)NCCO [AEA, anandamide]
EC50 [2]: 310 ± 140 nM

C=C(C)[C@@H]1CCC(C)=C[C@H]1c1c(O)cc(CCCCC)cc1O [CBD, cannabidiol]
EC50 [2]: 920 ± 70 nM

Cc1ccc(-c2c(-c3nn(C)c4ncnc(N5CC[C@H](N6CCCCC6)C5)c34)cnn2C)cc1 [CYP3cide]
inhibition of M4 formation in donors without CYP3A5 expression ([1]; CYP3cide 0.5 μM): ~100% | inhibition of M3 formation in donor HL-109 [1]: ~100%

CCCCCc1cc(O)c2c(c1)OC(C)(C)[C@@H]1CCC(C)=C[C@@H]21 [THC, Δ9-tetrahydrocannabinol]
decrease in free concentrations of THC by FABP1 binding ([3]; 2 μM THC, 20 μM FABP1 vs absence): 86% | free THC in the absence of FABP1 ([3]; 2 μM nominal THC): 14 nM | free THC in the presence of FABP1 ([3]; 2 μM nominal THC, 20 μM FABP1): 2 nM | M3 formation by recombinant CYP3A4 in the presence of FABP1 ([4]; 20 μM FABP1): completely abolished | K0.5,u −FABP1, M4 formation [4, 19]: 43 ± 25 nM | hill slope (h), M4 formation [4, 19]: 1.4 ± 0.5 | Km at 1 min ([5]; recombinant CYP3A4 (Supersomes) with 20 μM FABP1, Km,u + FABP1, M2 formation, recombinant CYP3A4, 20 μM FABP1): > 20 nM | Km at 1 min ([5]; recombinant CYP3A4 (Supersomes) with 20 μM FABP1, Km,u + FABP1, M4 formation, recombinant CYP3A4, 20 μM FABP1): > 20 nM | Km at 1 min ([5]; recombinant CYP3A4 (Supersomes), Km,u of the other three major metabolites, formed mainly by recombinant CYP3A4/5): > 10 nM | Km at 1 min ([5]; recombinant CYP3A4 (Supersomes), Km,u −FABP1, M2 formation, recombinant CYP3A4, absence of FABP1): 29 ± 19 nM | Km at 1 min ([5]; recombinant CYP3A4 (Supersomes), Km,u −FABP1, M3 formation, recombinant CYP3A4, absence of FABP1): 18 ± 13 nM | fraction unbound at 30 min [6]: 0.15 ± 0.02 | fraction unbound at 30 min [7]: 0.015 ± 0.001 | velocity of 11-OH-THC formation by CYP2C9 and CYP2C19 relative to CYP2D6 [8]: ~ 3 fold | velocity of 11-OH-THC formation by CYP2C9 and CYP2C19 relative to other CYPs [8]: > 10 fold | EC50 [2]: 220 ± 130 nM | Km at 1 min ([9]; recombinant CYP2C9 (Supersomes) with 20 μM FABP1, Km,u + FABP1, 11-OH-THC formation, recombinant CYP2C9, 20 μM FABP1): > 20 nM | Km at 1 min ([9]; recombinant CYP2C9 (Supersomes), Km,u −FABP1, 11-OH-THC formation, recombinant CYP2C9, absence of FABP1): 0.8 nM | Km ([10]; read-out: Km,u −FABP1, 11-OH-THC formation): 0.77 ± 0.16 nM | kcat −FABP1, 11-OH-THC formation [10]: 12 min⁻¹ and 12 ± 0.87 min⁻¹ | blood to plasma ratio [11]: 0.67 | plasma protein binding fu ([11]; plasma): 0.01 | THC metabolic clearance in pooled HLMs assigned to CYP2C9 [12, 20]: 91% and > 90% | THC metabolic clearance in pooled HLMs assigned to CYP2D6 [12, 20]: 9% | Km ([12]; read-out: unbound Km (Km,u) for 11-OH-formation): 8 nM | Km ([12]; read-out: unbound Km (Km,u) for THC depletion): 7 nM | kcat + FABP1, 11-OH-THC formation ([13]; recombinant CYP2C19, 20 μM FABP1): 8.0 ± 2.0 min⁻¹ | kcat −FABP1, 11-OH-THC formation ([13]; recombinant CYP2C19, absence of FABP1): 14 min⁻¹ and 14 ± 0.68 min⁻¹ | Km at 2 min ([14]; recombinant CYP2C19 (Supersomes) with 20 μM FABP1, Km,u + FABP1, 11-OH-THC formation, recombinant CYP2C19, 20 μM FABP1): 5.2 ± 0.64 nM | Km at 2 min ([14]; recombinant CYP2C19 (Supersomes) with 20 μM FABP1, Km,u + FABP1, M3 formation, recombinant CYP2C19, 20 μM FABP1): 4.7 ± 0.72 nM | Km at 2 min ([14]; recombinant CYP2C19 (Supersomes), Km,u −FABP1, 11-OH-THC formation, recombinant CYP2C19, absence of FABP1): 2.2 nM | Km at 2 min ([14]; recombinant CYP2C19 (Supersomes), Km,u −FABP1, M3 formation, recombinant CYP2C19, absence of FABP1): 2.2 nM | Kd [15]: 2900 nM | Km at 2 min ([16]; Km,unbound of M2 formation, free THC concentrations): > 45 nM | Km at 2 min ([16]; Km,unbound of M3 formation, free THC concentrations): > 45 nM | Km at 2 min ([16]; Km,unbound of M4 formation, no saturation, linear): > 45 nM | Vmax of 11-OH-THC formation [17]: 521 ± 53 pmol/min/mg HLM | dose recovered in urine and feces ([18]; after iv administration): less than 1% | THC exposure (AUC) in CYP2C9*3/*3 carriers compared to CYP2C9*1/*1 carriers ([18]; after oral dosing): 3 fold | hepatic extraction ratio [18]: around 0.8 | increase of AUC of THC when co-administered with ketoconazole [18]: ~ 80% | contribution of CYP2C9 to THC clearance (fraction metabolized) ([18]; estimated from AUC in CYP2C9 genotypes): about 70% | THC exposure on co-administration of rifampicin ([18]; oral dosing of THC): decreases THC exposure

From article PMC11410521 (Biochemical pharmacology, 2024)
